Experimental data: ChEMBL document CHEMBL4715690 (Bioorg Med Chem, 2016)
The source made the active and inactive calls. No cut-off for these calls is given here.

Tests used:
SK-BR-3 = assay: Antiproliferative activity against human SK-BR-3 cells expressing c-MET assessed as reduction in cell viability incubated for 72 hrs by MTT assay; format: functional, cell-based; settings: SK-BR-3, 72 h
Summary of the method: (§1)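 Cells plated at 1×10⁴/well (6 wells/group) in RPMI-1640 with 10% FBS and left to adhere overnight. They were then switched to serum-free RPMI-1640 with 40 ng/mL HGF as mitogen plus at least four compound concentrations, or DMSO vehicle (final ≤0.1%), for 72 h, refed every other day. MTT (1 mg/mL) was added for 4 h, formazan dissolved in DMSO, and A570 read. Cell number came from a standard curve, survival was expressed versus DMSO, and IC50 was fitted by nonlinear regression.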

MDA-MB-468 = assay: Antiproliferative activity against human MDA-MB-468 cells expressing c-MET assessed as reduction in cell viability incubated for 72 hrs by MTT assay; format: functional, cell-based; settings: MDA-MB-468, 72 h; summary of the method: as §1
[1] = Antiproliferative activity against human MCF7-DOX cells expressing c-MET assessed as reduction in cell viability incubated for 72 hrs by MTT assay; format: functional, cell-based
Summary of the method: (§2)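 MTT proliferation. Cells in exponential growth were seeded at 1×10⁴/well (6 wells/group) in RPMI-1640 with 10% FBS and left to adhere overnight. They were then switched to serum-free RPMI-1640 with 40 ng/mL HGF as mitogen plus test doses (at least four concentrations) or DMSO vehicle (≤0.1% final), refreshed every other day. After 72 h, 1 mg/mL MTT was added for 4 h, DMSO solubilized, A570 read. Cell number came from a standard curve, and IC50 was fitted by nonlinear regression of log concentration versus % survival.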

MCF7 = assay: Antiproliferative activity against human MCF7 cells expressing c-MET assessed as reduction in cell viability incubated for 72 hrs by MTT assay; format: functional, cell-based; settings: MCF7, 72 h; summary of the method: as §1
MDA-MB-231 [2] = assay: Antiinvasive activity against human MDA-MB-231 cells assessed as reduction in HGF-mediate cell invasion at 15 uM incubated for 24 hrs by fluorescence based assay relative to control; format: functional; design: scale not given: the % may be the effect or the level left
Summary of the method: (§3)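 Cells starved 16 h in serum-free RPMI-1640, then 25,000 cells placed in rehydrated basement-membrane inserts. The bottom wells held 5% serum medium with test compound or DMSO vehicle, and invasion was induced with 40 ng/mL HGF. After 24 h at 37 °C, invaded cells were stained with calcein AM and read at ex 485/em 520 nm. Cell number came from a standard curve; triplicates.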

MDA-MB-231 [3] = assay: Antiproliferative activity against human MDA-MB-231 cells expressing c-MET assessed as reduction in cell viability incubated for 72 hrs by MTT assay; format: functional, cell-based; settings: MDA-MB-231, 72 h; summary of the method: as §2
[4] = Cytotoxicity against human MCF-10A cells assessed as cell viability at 20 uM incubated for 72 hrs by MTT assay; format: cell-based; settings: read-out: Activity
MDA-MB-231 [5] = assay: Antiinvasive activity against human MDA-MB-231 cells assessed as reduction in HGF-mediate cell invasion at 30 uM incubated for 24 hrs by fluorescence based assay relative to control; format: functional; design: scale not given: the % may be the effect or the level left; summary of the method: as §3
[6] = biological target: T1, Hepatocyte growth factor receptor (Homo sapiens, UniProt P08581); assay: Inhibition of recombinant human His-tagged c-MET expressed in baculovirus expression system assessed as reduction in c-MET phosphorylation at 5 uM using Tyr6 as substrate incubated for 1 hr by Z'-lyte assay relative to control
T1 sequence (P08581 whole entry): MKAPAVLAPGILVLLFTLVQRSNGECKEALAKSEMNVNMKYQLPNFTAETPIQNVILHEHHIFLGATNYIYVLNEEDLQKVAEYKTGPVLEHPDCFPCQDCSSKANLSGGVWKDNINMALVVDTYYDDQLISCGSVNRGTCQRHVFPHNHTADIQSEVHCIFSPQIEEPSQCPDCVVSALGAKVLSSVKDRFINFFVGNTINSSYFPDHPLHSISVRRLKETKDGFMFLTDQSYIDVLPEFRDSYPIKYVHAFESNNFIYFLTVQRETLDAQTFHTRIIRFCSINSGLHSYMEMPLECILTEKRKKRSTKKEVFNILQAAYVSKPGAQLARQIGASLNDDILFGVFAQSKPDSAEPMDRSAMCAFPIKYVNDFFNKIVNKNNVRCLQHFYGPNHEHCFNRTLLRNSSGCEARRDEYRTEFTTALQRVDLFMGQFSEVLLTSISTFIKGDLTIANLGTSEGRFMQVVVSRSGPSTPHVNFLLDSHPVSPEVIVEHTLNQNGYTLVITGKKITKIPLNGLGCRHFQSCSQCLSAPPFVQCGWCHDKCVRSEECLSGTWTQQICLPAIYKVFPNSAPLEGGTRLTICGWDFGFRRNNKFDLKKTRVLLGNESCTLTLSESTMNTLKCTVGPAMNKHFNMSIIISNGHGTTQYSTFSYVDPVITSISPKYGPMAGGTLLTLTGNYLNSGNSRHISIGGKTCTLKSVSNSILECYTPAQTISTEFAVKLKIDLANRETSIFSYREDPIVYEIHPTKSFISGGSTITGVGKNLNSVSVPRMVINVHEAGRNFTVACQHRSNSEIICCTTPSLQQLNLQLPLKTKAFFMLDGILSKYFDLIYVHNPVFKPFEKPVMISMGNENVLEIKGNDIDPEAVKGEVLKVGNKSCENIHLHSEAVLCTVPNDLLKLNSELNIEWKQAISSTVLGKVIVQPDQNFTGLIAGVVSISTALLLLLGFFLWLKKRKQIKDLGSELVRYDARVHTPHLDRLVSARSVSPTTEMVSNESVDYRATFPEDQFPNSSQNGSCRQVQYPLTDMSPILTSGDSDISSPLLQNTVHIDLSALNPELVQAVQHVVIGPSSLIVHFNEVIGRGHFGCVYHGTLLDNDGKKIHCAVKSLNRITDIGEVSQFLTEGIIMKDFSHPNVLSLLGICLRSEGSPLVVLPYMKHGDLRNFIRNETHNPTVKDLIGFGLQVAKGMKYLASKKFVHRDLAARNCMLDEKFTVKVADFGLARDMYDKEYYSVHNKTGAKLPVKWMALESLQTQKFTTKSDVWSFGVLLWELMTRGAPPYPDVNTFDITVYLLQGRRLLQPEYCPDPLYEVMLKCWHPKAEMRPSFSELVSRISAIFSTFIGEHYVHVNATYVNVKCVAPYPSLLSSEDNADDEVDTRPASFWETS
Summary of the method: (§4)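 Cell-free Z′-LYTE Tyr6 assay with recombinant human wild-type or M1250T mutant c-Met kinase at 2500 ng/mL, plus 200 μM ATP, 4 μM Tyr6 peptide and inhibitor. Reaction ran 1 h at room temperature, followed by protease development for 1 h. Readout was the 445/520 nm emission ratio. IC50 from nonlinear regression of log concentration vs % phosphorylation; n=3/dose.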

BT-474 = assay: Antiproliferative activity against human BT-474 cells expressing c-MET assessed as reduction in cell viability incubated for 72 hrs by MTT assay; format: functional, cell-based; settings: BT-474, 72 h; summary of the method: as §1
[7] = biological target: T1, Hepatocyte growth factor receptor; assay: Inhibition of recombinant human His-tagged c-MET expressed in baculovirus expression system assessed as reduction in c-MET phosphorylation at 10 uM using Tyr6 as substrate incubated for 1 hr by Z'-lyte assay relative to control; summary of the method: as §4
HL-60 = assay: Cytotoxicity against human HL-60 cells assessed as reduction in cell viability incubated for 72 hrs by MTT assay; format: functional, cell-based; settings: HL-60, 72 h
A549 = assay: Cytotoxicity against human A549 cells assessed as reduction in cell viability incubated for 72 hrs by MTT assay; format: functional, cell-based; settings: A549, 72 h
Bel-7402 = assay: Cytotoxicity against human Bel-7402 cells assessed as reduction in cell viability incubated for 72 hrs by MTT assay; format: functional, cell-based; settings: Bel-7402, 72 h
MOLT-4 = assay: Cytotoxicity against human MOLT-4 cells assessed as reduction in cell viability incubated for 72 hrs by MTT assay; format: functional, cell-based; settings: MOLT-4, 72 h
MDA-MB-231 [8] = assay: Antiinvasive activity against human MDA-MB-231 cells assessed as reduction in HGF-mediate cell invasion at 8 uM incubated for 24 hrs by fluorescence based assay relative to control; format: functional; design: scale not given: the % may be the effect or the level left; summary of the method: as §3
T47D = assay: Antiproliferative activity against human T47D cells assessed as reduction in cell viability incubated for 72 hrs by MTT assay; format: functional, cell-based
Summary of the method: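 Cells plated at 1×10⁴/well in RPMI-1640 with 10% FBS and left to adhere overnight. They were then fed serum-free RPMI-1640 containing 40 ng/mL HGF and at least four compound concentrations, 6 wells/group, for 72 h, with medium renewed every other day. MTT 1 mg/mL for 4 h, formazan dissolved in DMSO, A570. Cell number came from a standard curve; IC50 from nonlinear regression of log concentration vs % survival relative to DMSO.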

[9] = Cytotoxicity against human MCF-10A cells assessed as cell viability at 10 uM incubated for 72 hrs by MTT assay; format: cell-based; settings: read-out: Activity
[10] = biological target: Hepatocyte growth factor receptor (Homo sapiens, UniProt P08581, M1250T); assay: Inhibition of recombinant human His-tagged c-MET M1250T mutant expressed in baculovirus expression system assessed as reduction in c-MET phosphorylation using Tyr6 as substrate incubated for 1 hr by Z'-lyte assay
Hepatocyte growth factor receptor (Homo sapiens, UniProt P08581, M1250T), sequence (P08581 whole entry M1250T): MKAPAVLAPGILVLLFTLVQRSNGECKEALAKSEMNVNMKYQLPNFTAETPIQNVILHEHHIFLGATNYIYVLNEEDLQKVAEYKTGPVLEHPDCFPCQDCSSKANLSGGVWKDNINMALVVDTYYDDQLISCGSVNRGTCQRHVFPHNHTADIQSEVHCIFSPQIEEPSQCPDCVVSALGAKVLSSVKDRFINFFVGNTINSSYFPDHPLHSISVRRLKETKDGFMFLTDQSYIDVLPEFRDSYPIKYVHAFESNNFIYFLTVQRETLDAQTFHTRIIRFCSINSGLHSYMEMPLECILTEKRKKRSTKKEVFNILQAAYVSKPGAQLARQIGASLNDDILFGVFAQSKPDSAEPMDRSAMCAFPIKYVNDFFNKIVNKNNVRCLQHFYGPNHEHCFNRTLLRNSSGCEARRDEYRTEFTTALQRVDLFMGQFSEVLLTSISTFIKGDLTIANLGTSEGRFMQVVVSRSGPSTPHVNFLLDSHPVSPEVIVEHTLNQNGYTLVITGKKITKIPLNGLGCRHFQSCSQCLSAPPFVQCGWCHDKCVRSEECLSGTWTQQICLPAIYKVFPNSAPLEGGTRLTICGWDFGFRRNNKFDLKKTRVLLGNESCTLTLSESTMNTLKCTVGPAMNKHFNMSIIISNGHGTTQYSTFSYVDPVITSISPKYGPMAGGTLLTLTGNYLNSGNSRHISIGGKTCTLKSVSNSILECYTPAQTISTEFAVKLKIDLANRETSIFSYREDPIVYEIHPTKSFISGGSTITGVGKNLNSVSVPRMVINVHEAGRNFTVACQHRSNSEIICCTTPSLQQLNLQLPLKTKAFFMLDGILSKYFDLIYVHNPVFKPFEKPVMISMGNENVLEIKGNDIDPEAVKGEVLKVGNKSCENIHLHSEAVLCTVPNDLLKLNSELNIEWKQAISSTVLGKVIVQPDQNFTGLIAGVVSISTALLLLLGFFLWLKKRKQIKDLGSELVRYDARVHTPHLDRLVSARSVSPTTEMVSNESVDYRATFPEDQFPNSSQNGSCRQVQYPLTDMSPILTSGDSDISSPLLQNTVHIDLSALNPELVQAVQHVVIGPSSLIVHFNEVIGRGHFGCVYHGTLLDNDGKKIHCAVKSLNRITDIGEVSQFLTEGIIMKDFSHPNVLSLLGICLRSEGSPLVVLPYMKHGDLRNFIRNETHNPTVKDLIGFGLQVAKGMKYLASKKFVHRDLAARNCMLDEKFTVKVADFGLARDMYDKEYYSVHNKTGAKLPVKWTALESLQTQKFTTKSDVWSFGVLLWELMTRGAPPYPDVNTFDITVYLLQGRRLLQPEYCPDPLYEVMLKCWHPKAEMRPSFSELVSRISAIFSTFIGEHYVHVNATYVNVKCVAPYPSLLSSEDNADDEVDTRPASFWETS

[11] = biological target: T1, Hepatocyte growth factor receptor; assay: Inhibition of recombinant human His-tagged c-MET expressed in baculovirus expression system assessed as reduction in c-MET phosphorylation using Tyr6 as substrate incubated for 1 hr by Z'-lyte assay; summary of the method: as §4
MDA-MB-231 [12] = assay: Cytotoxicity against human MDA-MB-231 cells assessed as reduction in cell viability at 50 uM incubated for 24 hrs by LDH assay relative to control; format: functional
Summary of the method: (§5)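 MDA-MB-231 cells seeded at 3×10⁴/well and allowed to attach, then treated in triplicate in 5% serum medium for 24 h at 37 °C. Triton X-100 gave maximum release, and […]. Supernatant was reacted with NAD⁺, lactate, INT and diaphorase for 30 min at room temperature, then read at A490. % cytotoxicity was computed relative to spontaneous and maximum release.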

MDA-MB-231 [13] = assay: cells; settings: Homo sapiens, MDA-MB-231, 24 h
MDA-MB-231 [14] = assay: Reduction of c-MET expression level in human MDA-MB-231 cells at 15 to 30 uM incubated for 48 hrs by Western blot analysis; format: functional, cell-based; settings: dose 15-30 µM
Summary of the method: (§6)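 MDA-MB-231 cells seeded at 1×10⁶ per 100 mm dish and left overnight. Cells were treated with compound or DMSO in serum-free medium containing HGF 50 ng/mL for 48 h. RIPA lysates (30 μg protein) were run on SDS-PAGE and transferred to PVDF. Membranes were blocked in 5% BSA/TBST and probed overnight at 4 °C with primary antibodies, then HRP secondary; chemiluminescent detection.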

[15] = Cytotoxicity against human MCF-10A cells assessed as cell viability at 5 uM incubated for 72 hrs by MTT assay; format: cell-based; settings: read-out: Activity
MDA-MB-231 [16] = assay: Antiinvasive activity against human MDA-MB-231 cells assessed as reduction in HGF-mediate cell invasion at 4 uM incubated for 24 hrs by fluorescence based assay relative to control; format: functional; design: scale not given: the % may be the effect or the level left; summary of the method: as §3
[17] = Cytotoxicity against human MCF-10A cells assessed as cell viability at 30 uM incubated for 72 hrs by MTT assay; format: cell-based; settings: read-out: Activity
MDA-MB-231 [18] = assay: Cytotoxicity against human MDA-MB-231 cells assessed as reduction in cell viability at 25 uM incubated for 24 hrs by LDH assay relative to control; format: functional; summary of the method: as §5
MDA-MB-231 [19] = assay: Antiinvasive activity against human MDA-MB-231 cells assessed as reduction in HGF-induced cell invasion incubated for 24 hrs by fluorescence based assay; format: functional; summary of the method: as §3
[20] = Toxicity in athymic nude-Foxn1nu/Fox1+ mouse assessed as effect on body weight at 10 mg/kg, ip dosed 3 times per week for 3 weeks treatment started 14 days of post inoculation; format: organism-based; settings: in vivo, 504 h
Summary of the method: (§7)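 Female athymic nude mice, 4–5 weeks old, received 1×10⁶ MDA-MB-231/GFP cells into the second mammary fat pad (orthotopic), n = 5/group. Dosing was 10 mg/kg i.p. 3×/week or DMSO/saline vehicle, starting on day 14 after inoculation. Tumor volume was taken as L/2 × W², with body weight and clinical signs monitored. Mice were killed on day 33 and tumors excised and weighed.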

[21] = biological target: T1, Hepatocyte growth factor receptor; assay: Inhibition of c-MET in human MDA-MB-231 cells assessed as reduction in c-MET phosphorylation level at 15 to 30 uM incubated for 48 hrs by Western blot analysis; format: cell-based; settings: dose 15-30 µM; summary of the method: as §6
MDA-MB-231 [22] = assay: Antitumor activity against GFP-tagged human MDA-MB-231 cells xenografted in athymic nude-Foxn1nu/Fox1+ mouse assessed as the reduction in tumor growth at 10 mg/kg, ip dosed 3 times per week for 3 weeks treatment started 14 days of post inoculation; format: functional; settings: MDA-MB-231, ip, 504 h, read-out: TGI; summary of the method: as §7

| Structure (SMILES) | IC50 (SK-BR-3) | IC50 (MDA-MB-468) | IC50 [1] | IC50 (MCF7) | Activity (MDA-MB-231 [2]) | IC50 (MDA-MB-231 [3]) | viability at 72 h, 20 µM [4] | Activity (MDA-MB-231 [5]) | inhibition [6] | IC50 (BT-474) | inhibition [7] | IC50 (HL-60) | IC50 (A549) | further results |
| --- | --- | --- | --- | --- | --- | --- | --- | --- | --- | --- | --- | --- | --- | --- |
| C=CC(C)(C)[C@@]12C[C@H]3C(=O)N/C(=C/c4c[nH]cn4)C(=O)N3[C@@H]1Nc1ccccc12 [ROQUEFORTINE C] | 23.4 µM | 28.6 µM | 24.4 µM | 21.7 µM | 47.6% | 23.5 µM | 98.4% | 79.3% | 39.7% | 29.6 µM | 59.7% |  |  |  |
| O=C1N[C@@H](Cc2c[nH]c3ccccc23)C(=O)N/C1=C/c1cnc[nH]1 | 40 µM | 40 µM | 23.8 µM | 40 µM | 46.1% | 31.8 µM |  | 83% | 0% | 40 µM | 10.2% |  |  |  |
| C=CC(C)(C)[C@@]12C=C(O)C(=O)N3/C(=C/c4cn([C@H]5C[C@@]6(O)O[C@@H]7C[C@@]6(C)[C@]6(C[C@]8(C)CCC(C)(C)[C@@H]8[C@@H]76)[C@@H]5C)cn4)C(=O)N[C@]31N(OC)c1ccccc12 |  |  |  |  |  |  |  |  |  |  |  | 1.8 µM | 1.8 µM | IC50 (Bel-7402): 1.8 µM; IC50 (MOLT-4): 1.8 µM |
| C=CC(C)(C)[C@@]12C=C(O)C(=O)N3/C(=C/c4cnc[nH]4)C(=O)N[C@]31N(OC)c1ccccc12 | 2.8 µM | 8.9 µM | 3.2 µM | 1.9 µM |  | 6.8 µM | 74.4% |  | 56.3% | 2.7 µM | 88% | 7.4 µM | 19.9 µM | Activity (MDA-MB-231 [8]): 57.5%; IC50 (T47D): > 40 µM; viability at 72 h, 10 µM [9]: 98.8%; IC50 [10]: 2.1 µM; IC50 [11]: 4.2 µM; inhibition [11]: Dose-dependent effect; inhibition at 50 µM (MDA-MB-231 [12]): 9.4%; IC50 (MDA-MB-231 [13]): 1.8 µM; inhibition (MDA-MB-231 [14]): inactive; viability at 72 h, 5 µM [15]: 100%; Activity (MDA-MB-231 [16]): 30.7%; viability at 72 h, 30 µM [17]: 48.9%; inhibition at 25 µM (MDA-MB-231 [18]): 2.5%; Activity (MDA-MB-231 [19]): Dose-dependent effect; Activity [20]: Non-Toxic; inhibition [21]: Active; inhibition in vivo at 10 mg/kg (MDA-MB-231 [22]): 65% |
